In ChEMBL document CHEMBL5223148, “Design, synthesis, and bioactivity evaluation of novel 1-(4-(benzylsulfonyl)-2-nitrophenyl) derivatives as potential anti-inflammatory agents against LPS-induced acute lung injury” (Bioorg Med Chem Lett, 2023):
Activity calls are given as the source filed them. No cut-off for these calls is given here.

Assays:
J774.A1 [1] = assay: Antiinflammatory activity in mouse J774.A1 cells assessed as decrease in LPS-induced TNF-alpha secretion at 20 uM preincubated for 30 mins followed by LPS stimulation and measured after 24 hrs by ELISA; assay type: functional; conditions: time 24.5 hrs
Method in brief: (§1)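 J774A.1 macrophages pretreated 30 min with 20 μM compound, DMSO as negative control. Cells then stimulated with LPS at 0.5 μg/mL for 24 h. IL-6 and TNF-α in the culture medium measured by ELISA.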

J774.A1 [2] = assay: Antiinflammatory activity in mouse J774.A1 cells assessed as decrease in LPS-induced IL-6 secretion at 20 uM preincubated for 30 mins followed by LPS stimulation and measured after 24 hrs by ELISA; assay type: functional; set-up: scale not given: the % may be the effect or the level left; conditions: time 24.5 hrs; method in brief: as §1
Mus musculus [3] = assay: Antiinflammatory activity in C57BL/6J mouse model of LPS-induced acute lung injury assessed as reduction in IL-6 production in BALF at 20 mg/kg, po administered 30 mins prior to LPS treatment and measured after 6 hrs; assay type: functional, organism-based; conditions: time 6.5 hrs
Method in brief: (§2)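 Mice dosed orally 30 min before intratracheal LPS at 5 mg/kg; sham mice received a similar volume of saline. Animals sacrificed 6 h after LPS, and blood and BALF collected. TNF-α and IL-6 measured in serum and in BALF. Mean ± SEM, n = 8, compared with the LPS-only group.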

Mus musculus [4] = assay: Antiinflammatory activity in C57BL/6J mouse model of LPS-induced acute lung injury assessed as reduction in IL-6 production in serum at 20 mg/kg, po administered 30 mins prior to LPS treatment and measured after 6 hrs; assay type: functional, organism-based; conditions: time 6.5 hrs; method in brief: as §2
Mus musculus [5] = assay: Antiinflammatory activity in C57BL/6J mouse model of LPS-induced acute lung injury assessed as reduction in TNF-alpha production in BALF at 20 mg/kg, po administered 30 mins prior to LPS treatment and measured after 6 hrs; assay type: functional, organism-based; conditions: time 6.5 hrs; method in brief: as §2
Mus musculus [6] = assay: Antiinflammatory activity in C57BL/6J mouse model of LPS-induced acute lung injury assessed as reduction in tissue destruction at 20 mg/kg, po administered 30 mins prior to LPS treatment and measured after 6 hrs by H and E staining based assay; assay type: functional, organism-based; conditions: time 6.5 hrs
Method in brief: (§3)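 Oral pretreatment 30 min before intratracheal LPS at 5 mg/kg, with a saline sham group. Lungs harvested 6 h later. H&E-stained sections scored for alveolar septal thickness, pulmonary congestion, inflammatory infiltration and tissue destruction.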

Mus musculus [7] = assay: Antiinflammatory activity in C57BL/6J mouse model of LPS-induced acute lung injury assessed as reduction in […] infiltration at 20 mg/kg, po administered 30 mins prior to LPS treatment and measured after 6 hrs by F4/80 antibody staining based assay; assay type: functional, organism-based; conditions: time 6.5 hrs
Method in brief: (§4)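 Oral pretreatment 30 min before intratracheal LPS at 5 mg/kg, with a saline sham group. Lungs taken at 6 h. Sections immunostained for F4/80 (macrophage marker) or for p-p65, counterstained with hematoxylin. Percentage of positive cells assessed.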

Mus musculus [8] = assay: Antiinflammatory activity in C57BL/6J mouse model of LPS-induced acute lung injury assessed as reduction in p-p65 level at 20 mg/kg, po administered 30 mins prior to LPS treatment and measured after 6 hrs by immunohistochemical analysis; assay type: functional, organism-based; conditions: time 6.5 hrs; method in brief: as §4
J774.A1 [9] = assay: Antiinflammatory activity in mouse J774.A1 cells assessed as decrease in LPS-induced TNF-alpha secretion preincubated for 30 mins followed by LPS stimulation and measured after 24 hrs by ELISA; assay type: functional, cell-based; conditions: for Activity: time 24.5 hrs
Method in brief: (§5)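 J774A.1 cells pretreated 30 min across a concentration range, then challenged with LPS at 0.5 μg/mL for 24 h. Secreted IL-6 or TNF-α measured in the medium by ELISA, and IC50 taken from dose–response. Mean ± SEM of 3 independent experiments.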

Mus musculus [10] = assay: Antiinflammatory activity in C57BL/6J mouse model of LPS-induced acute lung injury assessed as reduction in neutrophil count in BALF at 20 mg/kg, po administered 30 mins prior to LPS treatment and measured after 6 hrs by Wright and Giemsa staining based analysis; assay type: functional, organism-based; conditions: time 6.5 hrs
Method in brief: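 Oral dosing 30 min before intratracheal LPS at 5 mg/kg, with a saline sham group. BALF collected at 6 h and neutrophils counted by Wright-Giemsa staining, given relative to control. Mean ± SEM, n = 8.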

Mus musculus [11] = assay: Antiinflammatory activity in C57BL/6J mouse model of LPS-induced acute lung injury assessed as reduction in TNF-alpha production in serum at 20 mg/kg, po administered 30 mins prior to LPS treatment and measured after 6 hrs; assay type: functional, organism-based; conditions: time 6.5 hrs; method in brief: as §2
Mus musculus [12] = assay: Antiinflammatory activity in C57BL/6J mouse model of LPS-induced acute lung injury assessed as reduction in inflammatory infiltration at 20 mg/kg, po administered 30 mins prior to LPS treatment and measured after 6 hrs by H and E staining based assay; assay type: functional, organism-based; conditions: time 6.5 hrs; method in brief: as §3
Mus musculus [13] = assay: Antiinflammatory activity in C57BL/6J mouse model of LPS-induced acute lung injury assessed as reduction in alveolar septa thickness at 20 mg/kg, po administered 30 mins prior to LPS treatment and measured after 6 hrs by H and E staining based assay; assay type: functional, organism-based; conditions: time 6.5 hrs; method in brief: as §3
J774.A1 [14] = assay: Antiinflammatory activity in mouse J774.A1 cells assessed as decrease in LPS-induced IL-6 secretion preincubated for 30 mins followed by LPS stimulation and measured after 24 hrs by ELISA; assay type: functional, cell-based; conditions: for Activity: time 24.5 hrs; method in brief: as §5
Mus musculus [15] = assay: Antiinflammatory activity in C57BL/6J mouse model of LPS-induced acute lung injury assessed as reduction in pulmonary congestion at 20 mg/kg, po administered 30 mins prior to LPS treatment and measured after 6 hrs by H and E staining based assay; assay type: functional, organism-based; conditions: time 6.5 hrs; method in brief: as §3

Structure (SMILES) | Activity (J774.A1 [1]) | Activity (J774.A1 [2]) | further results
CCN1CCN(c2ccc(S(=O)(=O)Cc3ccccc3)cc2[N+](=O)[O-])CC1 | inactive | 21.24% | 
Cc1ccc(CS(=O)(=O)c2ccc(N3CCN(c4ccc([N+](=O)[O-])cc4)CC3)c([N+](=O)[O-])c2)cc1 | inactive | inactive | 
COCCN1CCN(c2ccc(S(=O)(=O)Cc3cccc(OC)c3)cc2[N+](=O)[O-])CC1 | inactive | inactive | 
Cc1ccc(CS(=O)(=O)c2ccc(N3CCN(CCO)CC3)c([N+](=O)[O-])c2)cc1 | inactive | inactive | 
CCN1CCN(c2ccc(S(=O)(=O)Cc3cccc(OC)c3)cc2[N+](=O)[O-])CC1 | 33.13% | 63.29% | Activity (Mus musculus [3]): Active; Activity (Mus musculus [4]): Active; Activity (Mus musculus [5]): Active; Activity (Mus musculus [6]): Active; Activity (Mus musculus [7]): Active; Activity (Mus musculus [8]): Active; IC50 (J774.A1 [9]): 19.6 µM; Activity (J774.A1 [9]): Active; Activity (Mus musculus [10]): Active; Activity (Mus musculus [11]): Active; Activity (Mus musculus [12]): Active; Activity (Mus musculus [13]): Active; IC50 (J774.A1 [14]): 5.66 µM; Activity (J774.A1 [14]): Dose-Dependent Effect; Activity (Mus musculus [15]): Active
CCN1CCN(c2ccc(S(=O)(=O)Cc3ccc(C)cc3)cc2[N+](=O)[O-])CC1 | inactive | 52.95% | 
O=[N+]([O-])c1cc(S(=O)(=O)Cc2ccccc2)ccc1N1CCN(CCO)CC1 | 29.04% | 56.59% | 
O=[N+]([O-])c1ccc(N2CCN(c3ccc(S(=O)(=O)Cc4ccccc4)cc3[N+](=O)[O-])CC2)cc1 | inactive | 51.52% | 
COCCN1CCN(c2ccc(S(=O)(=O)Cc3ccc(C)cc3)cc2[N+](=O)[O-])CC1 | inactive | 2.98% | 
O=[N+]([O-])c1cc(S(=O)(=O)Cc2ccc(F)cc2)ccc1N1CCN(CCO)CC1 | 29.96% | 54.2% | 
O=[N+]([O-])c1cccc(CN2CCN(c3ccc(S(=O)(=O)Cc4cccc(F)c4)cc3[N+](=O)[O-])CC2)c1 | 22.51% | 59.44% | 
CCN1CCN(c2ccc(S(=O)(=O)Cc3cccc(F)c3)cc2[N+](=O)[O-])CC1 | 24.43% | 58.89% | 
COc1cccc(CS(=O)(=O)c2ccc(N(C)C)c([N+](=O)[O-])c2)c1 | inactive | 8.62% | 
COc1cccc(CS(=O)(=O)c2ccc(N3CCN(c4ccc([N+](=O)[O-])cc4)CC3)c([N+](=O)[O-])c2)c1 | inactive | 66.21% | 
COCCN1CCN(c2ccc(S(=O)(=O)Cc3ccccc3)cc2[N+](=O)[O-])CC1 | inactive | inactive | 
CN(C)c1ccc(S(=O)(=O)Cc2ccccc2)cc1[N+](=O)[O-] | inactive | inactive | 
COc1cccc(CS(=O)(=O)c2ccc(N3CCN(CCO)CC3)c([N+](=O)[O-])c2)c1 | inactive | 15.23% | 
COc1cccc(CS(=O)(=O)c2ccc(N3CCN(C(C)=O)CC3)c([N+](=O)[O-])c2)c1 | inactive | 5.7% | 
O=[N+]([O-])c1ccc(N2CCN(c3ccc(S(=O)(=O)Cc4ccc(F)cc4)cc3[N+](=O)[O-])CC2)cc1 | 18.6% | 62.47% | 

Structure (SMILES) | Activity (J774.A1 [1]) | Activity (J774.A1 [2]) | further results
CN1CCN(c2ccc(S(=O)(=O)Cc3ccccc3)cc2[N+](=O)[O-])CC1 | 16.86% | 53.04% | 
O=[N+]([O-])c1ccc(N2CCN(c3ccc(S(=O)(=O)Cc4cccc(F)c4)cc3[N+](=O)[O-])CC2)cc1 | 12.18% | 68.87% | IC50 (J774.A1 [9]): 23.4 µM; Activity (J774.A1 [9]): Active; IC50 (J774.A1 [14]): 6.01 µM; Activity (J774.A1 [14]): Dose-Dependent Effect
O=[N+]([O-])c1cccc(CN2CCN(c3ccc(S(=O)(=O)Cc4ccc(F)cc4)cc3[N+](=O)[O-])CC2)c1 | 27.46% | 59.52% | 
O=[N+]([O-])c1ccc(CN2CCN(c3ccc(S(=O)(=O)Cc4ccc(F)cc4)cc3[N+](=O)[O-])CC2)cc1 | 26.45% | 71.54% | Activity (J774.A1 [9]): inactive; Activity (J774.A1 [14]): inactive
CCN1CCN(c2ccc(S(=O)(=O)Cc3ccc(F)cc3)cc2[N+](=O)[O-])CC1 | inactive | 31.39% | 
O=[N+]([O-])c1cccc(CN2CCN(c3ccc(S(=O)(=O)Cc4ccccc4)cc3[N+](=O)[O-])CC2)c1 | inactive | 57.27% | 
COCCN1CCN(c2ccc(S(=O)(=O)Cc3cccc(F)c3)cc2[N+](=O)[O-])CC1 | inactive | 0.29% | 
CC(=O)N1CCN(c2ccc(S(=O)(=O)Cc3cccc(F)c3)cc2[N+](=O)[O-])CC1 | 36.28% | 62.38% | IC50 (J774.A1 [9]): 28.9 µM; Activity (J774.A1 [9]): Active; IC50 (J774.A1 [14]): 14.7 µM; Activity (J774.A1 [14]): Dose-Dependent Effect
COc1cccc(CS(=O)(=O)c2ccc(N3CCNCC3)c([N+](=O)[O-])c2)c1 | inactive | 18.18% | 
CC(=O)N1CCN(c2ccc(S(=O)(=O)Cc3ccc(F)cc3)cc2[N+](=O)[O-])CC1 | 10.99% | 33.81% | 
CC(=O)N1CCN(c2ccc(S(=O)(=O)Cc3ccccc3)cc2[N+](=O)[O-])CC1 | 19.12% | 40.41% | 
CN(C)c1ccc(S(=O)(=O)Cc2cccc(F)c2)cc1[N+](=O)[O-] | inactive | inactive | 
COCCN1CCN(c2ccc(S(=O)(=O)Cc3ccc(F)cc3)cc2[N+](=O)[O-])CC1 | inactive | 12.89% | 
COc1cccc(CS(=O)(=O)c2ccc(N3CCN(Cc4cccc([N+](=O)[O-])c4)CC3)c([N+](=O)[O-])c2)c1 | inactive | 41.95% | 
O=[N+]([O-])c1cc(S(=O)(=O)Cc2cccc(F)c2)ccc1N1CCN(CCO)CC1 | inactive | 4.55% | 
CC(=O)N1CCN(c2ccc(S(=O)(=O)Cc3ccc(C)cc3)cc2[N+](=O)[O-])CC1 | inactive | 16.83% | 
C[C@@H]1C[C@H]2[C@@H]3CCC4=CC(=O)C=C[C@]4(C)[C@@]3(F)[C@@H](O)C[C@]2(C)[C@@]1(O)C(=O)CO |  |  | Activity (Mus musculus [7]): Active; Activity (Mus musculus [8]): Active; Activity (Mus musculus [10]): Active
CN(C)c1ccc(S(=O)(=O)Cc2ccc(F)cc2)cc1[N+](=O)[O-] | inactive | inactive | 
CN(C)CCS(=O)(=O)Cc1ccc(Br)cc1 | inactive | 79.61% | 
